# High-throughput results as filed in PubChem BioAssay.
# HTR5A ag = counter-screen for OPRM1-OPRD1 agonists: human HTR5A agonism; actives 0.61% (n = 340,000); activation, % at 9.3 µM; HTR5A agonist assay, luminescence, cell-based; in the data active = activation mostly above about 9.5%, no sharp cut-off; inactive = mostly below about 7.6%
# HTR5A inv ag = counter-screen for OPRM1-OPRD1 inverse agonists: human HTR5A inverse agonism; P47898; HTR5A cell line, luminescence; AID 504634; actives 0.083% (n = 340,000); inhibition, % at 9.3 µM; in the data active = inhibition mostly above about 23%, no sharp cut-off; inactive = mostly below about 18%
# OPRM1-OPRD1 inv = mu-delta opioid heterodimer inverse agonism. cell-based MOR-DOR heterodimer luminescence. actives 0.21% (n = 340,000). P35372+P41143. inhibition, % at 9.3 µM; in the data active = inhibition above about 22%, passing the limit was not always enough
# Target sequence (P35372 whole entry, looked up): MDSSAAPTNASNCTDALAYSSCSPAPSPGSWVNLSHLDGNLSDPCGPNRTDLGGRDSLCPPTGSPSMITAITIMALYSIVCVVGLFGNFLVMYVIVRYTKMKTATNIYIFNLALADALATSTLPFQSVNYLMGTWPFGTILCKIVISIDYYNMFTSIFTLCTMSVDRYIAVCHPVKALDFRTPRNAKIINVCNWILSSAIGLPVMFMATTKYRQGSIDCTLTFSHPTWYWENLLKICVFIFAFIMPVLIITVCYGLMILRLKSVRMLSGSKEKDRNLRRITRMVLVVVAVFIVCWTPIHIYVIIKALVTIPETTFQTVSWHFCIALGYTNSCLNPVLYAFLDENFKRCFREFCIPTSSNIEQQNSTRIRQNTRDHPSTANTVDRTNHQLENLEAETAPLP
# Target sequence (P41143 whole entry, looked up): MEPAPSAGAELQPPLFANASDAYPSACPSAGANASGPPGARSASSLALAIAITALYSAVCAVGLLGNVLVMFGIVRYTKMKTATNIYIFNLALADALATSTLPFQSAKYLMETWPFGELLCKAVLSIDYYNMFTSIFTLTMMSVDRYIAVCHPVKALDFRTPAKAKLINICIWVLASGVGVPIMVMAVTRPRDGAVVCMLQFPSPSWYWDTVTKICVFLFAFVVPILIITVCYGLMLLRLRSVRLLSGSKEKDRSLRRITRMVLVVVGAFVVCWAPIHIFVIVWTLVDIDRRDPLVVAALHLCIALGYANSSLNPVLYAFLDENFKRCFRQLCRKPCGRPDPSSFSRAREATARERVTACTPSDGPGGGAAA
# Lipid droplet = hepatic lipid droplet formation modulation. AML12 mouse hepatocytes, oleate lipid droplets, BODIPY imaging. inhibition, % at 6.5 µM. actives 0.4% (n = 240,000);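 active = lipid droplet intensity inhibited by at least 50%, with more than 500 cells counted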
#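 Assay system: AML12 hepatocytes (mouse); Probe or stimulus: oleic acid at 100 µM to induce lipid droplet formation; Dosing: compound at 6.5 µM only; Schedule: compound with oleate, overnight; Detection: fluorescence imaging, 20x objective, two fields per well; Measure: % inhibition of lipid droplet signal.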
# MOR-DOR ag = agonists of human mu-delta opioid receptor heterodimerization; cells, OPRM1-OPRD1 heterodimerization, luminescence; activation, % at 9.3 µM; actives 0.3% (n = 340,000); AID 504326; in the data active = activation above about 18%
# A number is an active result; i = inactive; ? = inconclusive; nt = no result shown. This is a sample that favours compounds with a hit; in the whole collection about 1.4% have one here.
SMILES,HTR5A ag,HTR5A inv ag,OPRM1-OPRD1 inv,Lipid droplet,MOR-DOR ag
C=CCn1c(O)c2ccc(C(=O)N=NC(=O)COc3ccccc3F)cc2c1O,i,i,i,nt,i
O=C(Nc1ccc(N2CCOCC2)cc1)c1ccc(S(=O)(=O)NCc2ccco2)cc1,i,i,i,i,i
O=[N+]([O-])c1ccc(S(=O)(=O)NN=Cc2ccc(Cl)c(Cl)c2)cc1,13,i,i,nt,i
Nc1nc(N)c2c(ccc3nccc32)[nH]1,11.9,i,i,i,i
CCOc1ccccc1N1CCN(Cc2cn[nH]c2-c2ccc(F)cc2)CC1,14,i,i,i,i
COc1ccc(-c2nn(-c3ccccc3C)cc2CNC(C)Cn2cncn2)cc1F (stereo not given),i,i,i,i,i
CC(=O)Nc1ccccc1-c1ccc(C)o1,i,i,i,i,i
Cn1c(=O)c2c(nc(NCc3ccco3)n2C/C=C/c2ccccc2)n(C)c1=O,11,i,i,nt,i
COc1ccc(-n2c(SCC(=O)NCC3CCCO3)nc3n[nH]c(C)c3c2=N)cc1 (stereo not given),i,i,i,nt,i
CC(=O)Nc1ccc(NC(=S)Nc2ccc(Br)cc2)cc1,i,i,i,i,i
NC(=S)N/N=C/c1ccc(-c2cc(Cl)c(Cl)cc2Cl)o1,12,i,i,i,i
CCOc1ccc(Nc2nc(N)nc(CCl)n2)cc1,90,i,i,i,68
Cc1cc(OC(F)F)ccc1NC(=S)NCCc1ccccc1,i,i,i,i,i
O=C(OCc1nc2ccccc2s1)c1ccc([N+](=O)[O-])o1,20,i,i,i,i
CC(C)(Oc1ccc(Cl)cc1)C(=O)O/N=C(\N)c1ccncc1,i,i,i,i,i
COc1ccccc1N(C)S(=O)(=O)c1ccc(C(=O)Nc2cccc(S(=O)(=O)N3CCOCC3)c2)cc1,i,i,i,nt,i
CC1CCN(C(=O)CN2C(=O)c3cccc4cccc(c34)C2=O)CC1,i,i,i,i,i
Cc1cc(NC(=O)COC(=O)c2cnccn2)ccc1Br,i,i,i,nt,i
COc1ccccc1OCC(=O)NCCS(=O)(=O)N1CCN(c2ccc(F)cc2)CC1,i,i,i,i,i
CC(=O)c1cccc(NS(=O)(=O)c2ccc(NC(=O)N3CCCCC3)cc2)c1,11,i,i,i,i
COC(=O)c1ccc(NC(=S)N2CCN(C)CC2)cc1,13,i,i,i,i
Cc1cc(-n2c(SCC(=O)NCCC3=CCCCC3)nc3n[nH]c(C)c3c2=N)ccc1Cl,31.1,i,i,i,29.1
CC(=O)Nc1ccc(S(=O)(=O)NN=Cc2ccc(Cl)c(Cl)c2)cc1,12,i,i,nt,i
COC(=O)C(NS(=O)(=O)c1ccccc1Br)C(C)C (stereo not given),14,i,i,i,i
CC1=C(C(=O)Nc2cccc(C(=O)N3CCN(c4cccc(C(F)(F)F)c4)CC3)c2)SCCO1,i,i,i,i,i
SMILES,HTR5A ag,HTR5A inv ag,OPRM1-OPRD1 inv,Lipid droplet,MOR-DOR ag
COc1ccc(C(=O)N/C(=C/c2cccnc2)C(=O)N2CCCCCC2)cc1OC,8.8,i,i,i,i
CCOc1cc(/C=C2\CN(C)C/C(=C\c3ccc(O)c(OCC)c3)C2=O)ccc1O,i,i,i,i,i
COc1ccccc1N=C(C)C1=C(O)CC(c2ccccc2)CC1=O (stereo not given),8.9,i,i,?,i
Cc1ccccc1-n1c(SCc2cccc(F)c2)nc2[nH]ncc2c1=O,14,i,i,i,i
COC(=O)c1ccccc1NC(=O)NCc1c(C)nn(C)c1C,i,i,i,i,i
O=C(NCCc1nc(-c2ccccc2Cl)no1)c1ccccc1,i,i,i,nt,i
CCOC(=O)c1c(-c2ccc(C)o2)csc1NC(=O)COC(=O)c1cccs1,11,i,i,i,i
Cc1cc2c(cc1S(=O)(=O)NCc1ccccc1Cl)OCCN2C,i,i,i,i,i
COc1cccc(NC(=O)Nc2nc(-c3ccc(OC)c(OC)c3)cs2)c1,25,i,i,i,29
Cc1cc(CC(=O)O)n(C)c1C(=O)c1ccc(Cl)cc1,9.7,i,i,nt,i
CCN1CCCC1CNS(=O)(=O)c1ccc(Cl)c(C(F)(F)F)c1 (stereo not given),13,i,i,i,i
CCC(NC(=O)c1ccc2nc(Cc3ccc(OC)cc3)oc2c1)c1ccncc1 (stereo not given),i,i,i,i,i
C/C(=N\Nc1nc2ccc(Cl)cc2o1)c1ccccc1,nt,nt,nt,i,nt
NC(N)=N/N=C/c1ccccc1,i,i,i,i,i
